# Laboratory results published in ChEMBL document CHEMBL5335784, “Discovery of a novel 1,3,4-oxadiazol-2-one-based NLRP3 inhibitor as a pharmacological agent to mitigate cardiac and metabolic complications in an experimental model of diet-induced metaflammation” (Eur J Med Chem, 2023).
# Activity calls are given as the source filed them. The calls are words filed in the database; no cut-off is given here.
# Experiments:
# [1] = system: Rattus norvegicus; assay: (§1) Inhibition of ischemia/reperfusion-induced inflammation in ischemia/reperfusion-induced myocardial injury and high fat diet fed obese Wistar rat model assessed as decrease in cardiac IL-1 beta level at 20 mg/kg/day, ip administered for 4 weeks followed by excised heart exposed to global ischemia for 30 mins and reperfusion for 120 mins by ELISA; format: functional, organism-based
# Summary of the method: (§2)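 Male Wistar rats on standard or 60% kcal fat diet for 12 weeks; last 28 days i.p. 20 mg/kg/day in saline with 2% DMSO and 5% Cremophor-EL, or vehicle. Hearts perfused by Langendorff with KH buffer at 12 ml/min, 37°C, then 40 min stabilization, 30 min global no-flow ischemia and 120 min reperfusion. Cytokines measured in LV tissue; n=6–7 per group.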
# [2] = system: Rattus norvegicus; assay: (§3) Cardioprotective activity against myocardial ischemia/reperfusion injury-induced contractile impairment and high fat diet fed obese Wistar rat model assessed as left ventricular end diastolic pressure at 20 mg/kg/day, ip administered for 4 weeks followed by excised heart exposed to global ischemia for 30 mins and reperfusion for 120 mins and measured at the end of reperfusion (reference value: 27 +/-1 mmHg); format: functional
# [3] = system: Rattus norvegicus; assay: Cardioprotective activity against ischemia/reperfusion-induced myocardial injury and high diet fed obese Wistar rat model assessed as infarct size at 20 mg/kg/day, ip administered for 4 weeks followed by excised heart exposed to global ischemia for 30 mins and reperfusion for 120 mins and measured at the end of reperfusion by nitroblue tetrazolium staining based analysis (Rvb ~ 70+/-1%); format: functional; conditions: 672 h
# Summary of the method: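 Hearts from HFD or SD rats (20 mg/kg/day i.p., last 28 days) Langendorff-perfused (KH buffer, 37 °C, 12 ml/min). After 40 min stabilization they underwent 30 min global ischemia and 120 min reperfusion. The LV was stained; unstained necrotic and stained viable tissue separated and weighed. Infarct size expressed as % of LV mass. n=6–7.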
# [4] = system: Rattus norvegicus; assay: Antiinflammatory activity against high fat diet fed-induced metaflammation Wistar rat model assessed as reduction in HFD-induced anthropometric alterations by measuring reduction in abdominal fat deposition at 20 mg/kg/day, ip administered for 4 weeks; format: functional, organism-based
# Summary of the method: (§4)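 Male Wistar rats on high-fat diet (60% kcal fat) or standard diet for 12 weeks; 20 mg/kg/day i.p. or vehicle (saline, 2% DMSO, 5% Cremophor-EL) over the last 28 days. Body weight recorded weekly. After sacrifice, abdominal, epididymal, retroperitoneal and perirenal fat, liver and heart excised and weighed. Cardiac somatic index = heart weight/body weight ×100. n=6–7 per group.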
# [5] = n-Octanol/water distribution coefficient, log D of the compound at pH 7.4 measured after 4 hrs by shake flask method; format: physicochemical
# Summary of the method: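 Shake-flask at room temperature between n-octanol and 50 mM phosphate buffer pH 7.4, ionic strength 0.15 M KCl. Phases were pre-saturated by 4 h shaking. Compound at about 0.1 mg/ml in buffer, shaken about 20 min with n-octanol, then centrifuged at 10000 rpm for 10 min.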
# [6] = target: NACHT, LRR and PYD domains-containing protein 3 (Homo sapiens, UniProt Q96P20); assay: Inhibition of NLRP3-dependent pyroptosis in PMA-differentiated human THP-1 cells assessed as inhibition of LPS/MSU-induced cell death at 10 uM by LDH assay; format: cell-based
# [7] = system: Rattus norvegicus; assay: Antiinflammatory activity against high fat diet fed-induced metaflammation Wistar rat model assessed as reduction in HFD-induced anthropometric alterations by measuring reduction in cardiac somatic index at 20 mg/kg/day, ip administered for 4 weeks; format: functional, organism-based; summary of the method: as §4
# [8] = Stability of the compound in saline solution containing 2% DMSO and 5% Cremophor-EL measured at 4 degC for more than 7 days by RP-HPLC analysis; format: physicochemical; conditions: buffer, 168 h; time 7 day
# Summary of the method: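 A 2 mg/mL solution in saline with 2% DMSO and 5% Cremophor-EL was kept at 4 °C or 25 °C for 7 days and analysed daily by RP-HPLC at 226/254 nm.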
# [9] = system: Rattus norvegicus; assay: Antiinflammatory activity against high fat diet fed-induced metaflammation Wistar rat model assessed as reduction in serum TNF-alpha level at 20 mg/kg/day, ip administered for 4 weeks by ELISA; format: functional, organism-based
# Summary of the method: (§5)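 Male Wistar rats on HFD or SD for 12 weeks received 20 mg/kg/day i.p. (saline, 2% DMSO, 5% Cremophor-EL) or vehicle for the last 28 days. Circulating IL-1β, TNF-α, BNP and Gal-3 quantified by ELISA in blood collected after sacrifice. n=6–7 per group.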
# [10] = system: Rattus norvegicus; assay: as §3, with “developed LVP recovery” for “left ventricular end diastolic pressure”, “32 +/-4” for “27 +/-1”; format: functional
# [11] = system: Rattus norvegicus; assay: as §1, with “oxidative stress” for “inflammation”, “MDA” for “IL-1 beta”, “TBARS assay” for “ELISA”; format: functional, organism-based
# Summary of the method: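 Same rat diet, dosing and Langendorff ischemia/reperfusion protocol. LV homogenized 10% w/v in 0.9% KCl pH 7.4. Homogenate heated at 100 °C for 15 min with TCA and TBA plus butylated hydroxytoluene, centrifuged, and read at […]. MDA expressed as nmol/g heart tissue, compared with sham hearts perfused for 190 min.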
# [12] = Drug metabolism in human THP-1 cells assessed as half time for compound hydrolysis to 2-(5-(2-Chlorobenzyl)-2-oxo-1,3,4-oxadiazol-3(2H)-yl)acetic acid at 100 uM by RP-HPLC analysis; format: ADME, cell-based
# Summary of the method: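 PMA-differentiated THP-1 cells lysed in RIPA buffer. Compound added to lysate at 100 μM final (from 10 mM DMSO stock) at 37 °C. Aliquots at intervals deproteinized with CH3CN/0.1% TFA and quantified by RP-HPLC against standards. Pseudo-first-order t1/2 from exponential decay fit; three experiments.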
# [13] = system: Rattus norvegicus; assay: Antiinflammatory activity against high fat diet fed-induced metaflammation Wistar rat model assessed as reduction in HFD-induced metabolic alterations by measuring increase in HDL cholesterol level in plasma at 20 mg/kg/day, ip administered for 4 weeks; format: functional, organism-based
# Summary of the method: (§6)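 Rats fed HFD or SD for 12 weeks, dosed 20 mg/kg/day i.p. in saline/2% DMSO/5% Cremophor-EL during the final 28 days. Serum obtained after sacrifice by centrifuging blood at 2000 x g, 10 min, 4 °C. Glucose read by glucometer; total, HDL and LDL cholesterol and triglycerides measured with commercial kits. n=6–7 per group.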
# [14] = system: Rattus norvegicus; assay: Antiinflammatory activity against high fat diet fed-induced metaflammation Wistar rat model assessed as reduction in HFD-induced anthropometric alterations by measuring reduction in liver weight at 20 mg/kg/day, ip administered for 4 weeks; format: functional, organism-based; summary of the method: as §4
# [15] = system: Rattus norvegicus; assay: Cardioprotective activity against high fat diet fed-induced metaflammation Wistar rat model assessed as reduction in myocardial damage by measuring reduction in plasma BNP level at 20 mg/kg/day, ip administered for 4 weeks by ELISA; format: functional, organism-based; summary of the method: as §5
# [16] = Effect on left ventricular end diastolic pressure in high diet fed obese Wistar rat model at 20 mg/kg/day, ip administered for 4 weeks (reference value: 6+/-0.2 mm Hg); format: toxicity, organism-based; conditions: in vivo, 672 h
# [17] = Effect on developed LVP recovery in standard diet fed Wistar rat model at 20 mg/kg/day, ip administered for 4 weeks (reference value: 69 +/-4 mmHg); format: toxicity, organism-based; conditions: in vivo, 672 h
# [18] = system: Rattus norvegicus; assay: Antiinflammatory activity against high fat diet fed-induced metaflammation Wistar rat model assessed as reduction in HFD-induced metabolic alterations by measuring reduction in LDL cholesterol level in plasma at 20 mg/kg/day, ip administered for 4 weeks; format: functional, organism-based; summary of the method: as §6
# [19] = system: Rattus norvegicus; assay: as §1, with “standard” for “high fat”, “fed” for “fed obese”, “TNF-alpha” for “IL-1 beta”; format: functional, organism-based; summary of the method: as §2
# [20] = Effect on Gal-3 level in standard diet fed Wistar rat plasma at 20 mg/kg/day, ip administered for 4 weeks; format: toxicity, organism-based; conditions: in vivo, 672 h; summary of the method: as §5
# Chain of NACHT, LRR and PYD domains-containing protein 3 (Q96P20 whole entry, the tested form may be a part): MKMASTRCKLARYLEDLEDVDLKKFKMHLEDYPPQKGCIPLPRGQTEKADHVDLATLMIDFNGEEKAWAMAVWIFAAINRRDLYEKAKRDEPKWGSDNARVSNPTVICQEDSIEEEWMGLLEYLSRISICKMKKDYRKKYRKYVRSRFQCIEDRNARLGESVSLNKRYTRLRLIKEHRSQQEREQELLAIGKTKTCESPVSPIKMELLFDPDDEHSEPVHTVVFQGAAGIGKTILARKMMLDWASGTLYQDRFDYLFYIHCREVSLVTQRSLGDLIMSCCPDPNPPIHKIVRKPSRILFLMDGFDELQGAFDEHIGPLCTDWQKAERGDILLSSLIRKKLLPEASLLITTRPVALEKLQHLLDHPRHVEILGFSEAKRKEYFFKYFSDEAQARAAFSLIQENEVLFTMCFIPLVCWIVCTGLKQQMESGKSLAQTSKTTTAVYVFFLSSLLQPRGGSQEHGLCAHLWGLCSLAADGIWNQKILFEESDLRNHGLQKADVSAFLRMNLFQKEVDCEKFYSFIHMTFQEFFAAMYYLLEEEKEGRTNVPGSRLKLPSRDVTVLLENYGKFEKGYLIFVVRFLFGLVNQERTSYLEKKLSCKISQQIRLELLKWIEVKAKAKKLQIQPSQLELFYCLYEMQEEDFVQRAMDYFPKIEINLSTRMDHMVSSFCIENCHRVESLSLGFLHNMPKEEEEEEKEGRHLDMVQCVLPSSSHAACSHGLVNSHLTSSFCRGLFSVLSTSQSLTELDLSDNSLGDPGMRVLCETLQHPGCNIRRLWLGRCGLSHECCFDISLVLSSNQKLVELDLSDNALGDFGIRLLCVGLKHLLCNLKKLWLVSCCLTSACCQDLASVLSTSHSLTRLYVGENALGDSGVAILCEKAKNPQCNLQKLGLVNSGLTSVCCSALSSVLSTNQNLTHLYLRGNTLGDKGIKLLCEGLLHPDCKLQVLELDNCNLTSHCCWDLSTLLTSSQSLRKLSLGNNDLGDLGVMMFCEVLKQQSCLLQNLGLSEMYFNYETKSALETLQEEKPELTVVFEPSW
smiles,measurement,setting,value
CCOC(=O)Cn1nc(Cc2ccccc2Cl)oc1=O,inhibition,[1],Active
same,Activity,[2],18 mmHg
same,infarct size in vivo at 20 mg/kg/day,[3],~61%
same,Activity,[4],Active
same,logD at 4 h,[5],2.03
same,inhibition,[6],61.6%
same,Activity,[7],Active
same,Stability,[8],Stable
same,Activity,[9],Active
same,Activity,[10],65 mmHg
same,inhibition,[11],Active
same,half-life at 100 µM,[12],1.08 h
same,Activity,[13],Active
same,Activity,[14],Active
same,Activity,[15],Active
same,Activity,[16],4 mmHg
same,Activity,[17],65 mmHg
same,Activity,[18],Active
same,inhibition,[19],Active
same,Activity,[20],Non-Toxic
